GFP response vs DMSO, GFP response relative to DMSO and GFP response, % of DMSO data for 13 compounds are collected here from PubChem BioAssay.

SMILES strings stand for the structures. Calls of active or inactive are those of the source.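 How the source made its calls, unless noted: active means GFP response above 150% of the DMSO level; inconclusive means fewer than 70 events counted for a yeast strain; inactive means the rest.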

Experiment [1] is described as follows: hit retest on RPL19A-GFP reporter strain – cell-based, S. cerevisiae, flow cytometry, cherry picks, mother/daughter gates, confirmation (AID 2270;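 active means GFP response below 50% of the DMSO control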). The note with it: 3 h, at 10 µM, stronger effect = lower value, 100 = same GFP as DMSO wells. A general note: A flow cytometer gives signals particle by particle.
The nature of experiment [2]: yeast TOR pathway reporter LAP4-GFP change – cell-based, cherry picks, flow cytometry, mother/daughter gates, confirmation (AID 2271;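 active means GFP response above 150% of the DMSO control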;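 further: ratio of sample to DMSO plate mean so 100% equals DMSO level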). To be noted: S. cerevisiae LAP4-GFP strain, 3 h, at 10 µM, stronger effect = higher value, 100 means same as DMSO control. The method, boiled down: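 System: GFP-fusion yeast strain; Incubation: compound exposure 3 h at 30 °C, end-over-end rotation; Measured by: GFP by flow cytometry; Read-out: median GFP fluorescence as percent of plate-mean DMSO wells; Medium: synthetic complete (SC) yeast growth medium; Compound: single test-compound dose, 10 µM final; Benchmarks: DMSO-only negative wells, rapamycin 400 ng/mL positive wells.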

The nature of experiment [3]: TOR pathway reporter MEP2-GFP, retest of hits – S. cerevisiae, flow cytometry GFP, cherry picks, confirmation (AID 2272;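 active means GFP response above 150% of the DMSO control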;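 further: ratio of well signal to plate DMSO mean so 100% equals DMSO level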). The note with it: S. cerevisiae MEP2-GFP strain, 3 h, at 10 µM, stronger effect = higher value.
Experiment [4] can be described thus: yeast AGP1-GFP fluorescence change, single-dose – cell-based, flow cytometry, S. cerevisiae, cherry picks, confirmation (AID 2273).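 Further: median GFP channel fluorescence over the whole cell population gate.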 To be noted: S. cerevisiae AGP1-GFP strain, 3 h, at 10 µM.
Experiment [5] in a line: TOR pathway CIT2 reporter hit retest – S. cerevisiae, GFP fusion, cherry picks, mother/daughter gates, confirmation (AID 2274). The note with it: S. cerevisiae CIT2-GFP strain, flow cytometry, 3 h, at 10 µM, stronger effect = higher value.
[6] abbreviates: measured here: daughter cell gate.
[7] abbreviates: measured here: mother cell gate.
[8] abbreviates: measured here: daughter cell gate response.
Setting [9] is: measured here: mother cell gate response.

As to `O=C1C=C(c2ccccc2)C(=O)N1Nc1ccccc1`, the GFP response vs DMSO in experiment [1] was 77.5% (inactive); in experiment [1] (setting [6]) it was 88.3%; in experiment [1] (setting [7]) it was 64.5%; in experiment [3], 102% (inactive). In addition, the GFP response relative to DMSO in experiment [2] was 124% (inactive); in experiment [2] (setting [8]), 96%; in experiment [2] (setting [9]) it was 113%. Further, the GFP response, % of DMSO is 78.4% (inactive) in experiment [4], 92.6% (inactive) in experiment [5], 95.4% in experiment [5] (setting [6]) and 78.3% in experiment [5] (setting [7]).

In the case of `Nc1cccc(C(=O)Nc2ccccc2Cl)c1`, the GFP response vs DMSO in experiment [1] is 99.8% (inactive); in experiment [1] (setting [6]), 99.1%; in experiment [1] (setting [7]), 98.9%; in experiment [3], 100% (inactive). The GFP response relative to DMSO in experiment [2] is 97.9% (inactive); in experiment [2] (setting [8]), 97.6%; in experiment [2] (setting [9]) it was 98.3%. Besides, the GFP response, % of DMSO in experiment [4] was 93.5% (inactive); in experiment [5] it was 103% (inactive); in experiment [5] (setting [6]) it was 103%; in experiment [5] (setting [7]) it was 101%.

Turning to `COc1ccc2c(/C=C/c3cc[n+](C)cc3)c[nH]c2c1`, the GFP response vs DMSO in experiment [1] is 102% (inactive); in experiment [1] (setting [6]), 106%; in experiment [1] (setting [7]), 101%; in experiment [3] it was 199% (active). Also, the GFP response relative to DMSO in experiment [2] is 144% (inactive); in experiment [2] (setting [8]), 152%; in experiment [2] (setting [9]) it was 143%. Moreover, the GFP response, % of DMSO is 100% (inactive) in experiment [4], 161% (active) in experiment [5], 169% in experiment [5] (setting [6]) and 157% in experiment [5] (setting [7]).

On to `CC(C)c1nnc(-c2ccc(Cl)cc2)c(N(C)C)n1`, for which the GFP response vs DMSO in experiment [1] was 98.9% (inactive); in experiment [1] (setting [6]) it was 99.3%; in experiment [1] (setting [7]), 97.8%; in experiment [3], 103% (inactive). Besides, the GFP response relative to DMSO was 98.9% (inactive) in experiment [2], 96% in experiment [2] (setting [8]) and 99.5% in experiment [2] (setting [9]). In addition, the GFP response, % of DMSO in experiment [4] was 106% (inactive); in experiment [5], 100% (inactive); in experiment [5] (setting [6]) it was 101%; in experiment [5] (setting [7]), 100%.

With `Cc1oc2c(CN3CCCC(C)C3)c(O)ccc2c(=O)c1-c1ccccc1` (stereo not drawn), the GFP response vs DMSO is 102% (inactive) in experiment [1], 102% in experiment [1] (setting [6]), 104% in experiment [1] (setting [7]) and 141% (inactive) in experiment [3]. Also, the values for the GFP response relative to DMSO in experiment [2], in experiment [2] (setting [8]) and in experiment [2] (setting [9]) were 143% (inactive), 151% and 141%, respectively. For the same compound, the GFP response, % of DMSO was 107% (inactive) in experiment [4], 147% (inactive) in experiment [5], 152% in experiment [5] (setting [6]) and 143% in experiment [5] (setting [7]).

For `Cc1nnc(NC(=O)c2ccc(S(=O)(=O)N(C)Cc3ccccc3)cc2)o1`, the GFP response vs DMSO in experiment [1] is 98.4% (inactive); in experiment [1] (setting [6]), 98.1%; in experiment [1] (setting [7]), 98.2%; in experiment [3], 102% (inactive). The GFP response relative to DMSO in experiment [2] was 101% (inactive); in experiment [2] (setting [8]), 99.2%; in experiment [2] (setting [9]) it was 101%. In addition, the GFP response, % of DMSO in experiment [4] was 91.2% (inactive); in experiment [5] it was 103% (inactive); in experiment [5] (setting [6]) it was 101%; in experiment [5] (setting [7]) it was 102%.

For the compound `COc1ccc(C2CC(c3ccccc3)=NN2S(=O)(=O)c2ccccc2)cc1` (stereo not drawn), the GFP response vs DMSO in experiment [1] was 101% (inactive); in experiment [1] (setting [6]), 102%; in experiment [1] (setting [7]) it was 101%; in experiment [3] it was 146% (inactive). In addition, the GFP response relative to DMSO in experiment [2] was 113% (inactive); in experiment [2] (setting [8]), 110%; in experiment [2] (setting [9]), 112%. The GFP response, % of DMSO in experiment [4] was 104% (inactive); in experiment [5], 141% (inactive); in experiment [5] (setting [6]), 143%; in experiment [5] (setting [7]) it was 136%.

Consider `COc1ccc(N2CCN(C(=O)c3ccc(C)cc3Cl)CC2)cc1`, for which the GFP response vs DMSO is 101% (inactive) in experiment [1], 98.1% in experiment [1] (setting [6]), 102% in experiment [1] (setting [7]) and 104% (inactive) in experiment [3]. Further, the results for the GFP response relative to DMSO in experiment [2], in experiment [2] (setting [8]) and in experiment [2] (setting [9]) were 97.4% (inactive), 98.7% and 99.3%, respectively. The GFP response, % of DMSO was 95.9% (inactive) in experiment [4], 92.6% (inactive) in experiment [5], 93.2% in experiment [5] (setting [6]) and 92.3% in experiment [5] (setting [7]).

As for `O=C(Nc1cc(Sc2ccccn2)cc([N+](=O)[O-])c1)c1cccc(Cl)c1`, the GFP response vs DMSO in experiment [1] was 96.9% (inactive); in experiment [1] (setting [6]), 95.3%; in experiment [1] (setting [7]) it was 96.3%; in experiment [3] it was 106% (inactive). The GFP response relative to DMSO in experiment [2] is 102% (inactive); in experiment [2] (setting [8]) it was 104%; in experiment [2] (setting [9]) it was 104%. The GFP response, % of DMSO in experiment [4] is 103% (inactive); in experiment [5] it was 88.9% (inactive); in experiment [5] (setting [6]) it was 86.9%; in experiment [5] (setting [7]), 89.3%.

Regarding `COc1ccc(N2CCN(C(=O)c3ccc(Br)cc3)CC2)c([N+](=O)[O-])c1`, the GFP response vs DMSO in experiment [1] was 114% (inactive); in experiment [1] (setting [6]), 80.2%; in experiment [1] (setting [7]), 102%; in experiment [3] it was 132% (inactive). Moreover, the GFP response relative to DMSO in experiment [2] is 208% (active); in experiment [2] (setting [8]), 131%; in experiment [2] (setting [9]) it was 192%. Also, the GFP response, % of DMSO in experiment [4] was 153% (active); in experiment [5] it was 105% (inactive); in experiment [5] (setting [6]) it was 82.5%; in experiment [5] (setting [7]), 90.8%.

Regarding `COc1ccc(C(=O)C2CCCN(C(=O)c3cccs3)C2)cc1F` (stereo not drawn), the GFP response vs DMSO in experiment [1] was 102% (inactive); in experiment [1] (setting [6]), 101%; in experiment [1] (setting [7]), 101%; in experiment [3], 99% (inactive). Besides, the GFP response relative to DMSO in experiment [2] was 98.2% (inactive); in experiment [2] (setting [8]), 99.1%; in experiment [2] (setting [9]) it was 98.4%. In addition, the GFP response, % of DMSO was 103% (inactive) in experiment [4], 100% (inactive) in experiment [5], 103% in experiment [5] (setting [6]) and 99.3% in experiment [5] (setting [7]).

For the compound `COc1ccc(OC)c(NC(=O)c2cccc3c2C(=O)N(C2CCCCC2)C3)c1`, the GFP response vs DMSO in experiment [1] is 97.8% (inactive); in experiment [1] (setting [6]), 98.4%; in experiment [1] (setting [7]) it was 98.4%; in experiment [3], 98.3% (inactive). Further, the results for the GFP response relative to DMSO in experiment [2], in experiment [2] (setting [8]) and in experiment [2] (setting [9]) were 92.8% (inactive), 92.8% and 90.8%, respectively. The GFP response, % of DMSO in experiment [4] is 97.8% (inactive); in experiment [5], 101% (inactive); in experiment [5] (setting [6]) it was 103%; in experiment [5] (setting [7]) it was 98.5%.

As for `CCN(CC)c1ccc(/C=C/c2cccc[n+]2C)c(OC)c1`, the GFP response vs DMSO is 103% (inactive) in experiment [1], 103% in experiment [1] (setting [6]), 105% in experiment [1] (setting [7]) and 137% (inactive) in experiment [3]. Also, the values for the GFP response relative to DMSO in experiment [2], in experiment [2] (setting [8]) and in experiment [2] (setting [9]) were 113% (inactive), 113% and 116%, respectively. The GFP response, % of DMSO in experiment [4] was 104% (inactive); in experiment [5] it was 112% (inactive); in experiment [5] (setting [6]), 113%; in experiment [5] (setting [7]), 111%.
